{
  "source": "ChEMBL document CHEMBL4725436",
  "about": "“Gibberellin JRA-003: A Selective Inhibitor of Nuclear Translocation of IKKα” (ACS Med Chem Lett, 2020)",
  "key": {"CA46": {"system": "CA46", "assay": "Cytotoxicity against human CA46 cells assessed as reduction in cell viability measured after 24 hrs by CellTiter-Glo luminescent assay", "assay_type": "functional, cell-based", "settings": "CA46, 24 h", "in_short": "(§1)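 High-throughput viability screen of test agents across a panel of 22 cancerous and noncancerous human cell lines. Viability was read by CellTiter-Glo luminescence.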"}, "[1]": {"assay": "Selectivity index, ratio of IC50 for human Hs578Bst cells to EC50 for human HS578T cells measured after 24 hrs by CellTiter-Glo luminescent assay", "assay_type": "toxicity", "settings": "Hs578Bst cells (IC50) versus HS578T cells (EC50)", "in_short": "as §1"}, "[2]": {"assay": "Cytotoxicity against human Hs578Bst cells assessed as reduction in cell viability measured after 24 hrs by CellTiter-Glo luminescent assay", "assay_type": "cell-based", "in_short": "as §1"}, "[3]": {"molecular_target": "T1, Inhibitor of nuclear factor kappa-B kinase subunit beta (Homo sapiens) (UniProt O14920)", "T1 sequence (whole entry)": "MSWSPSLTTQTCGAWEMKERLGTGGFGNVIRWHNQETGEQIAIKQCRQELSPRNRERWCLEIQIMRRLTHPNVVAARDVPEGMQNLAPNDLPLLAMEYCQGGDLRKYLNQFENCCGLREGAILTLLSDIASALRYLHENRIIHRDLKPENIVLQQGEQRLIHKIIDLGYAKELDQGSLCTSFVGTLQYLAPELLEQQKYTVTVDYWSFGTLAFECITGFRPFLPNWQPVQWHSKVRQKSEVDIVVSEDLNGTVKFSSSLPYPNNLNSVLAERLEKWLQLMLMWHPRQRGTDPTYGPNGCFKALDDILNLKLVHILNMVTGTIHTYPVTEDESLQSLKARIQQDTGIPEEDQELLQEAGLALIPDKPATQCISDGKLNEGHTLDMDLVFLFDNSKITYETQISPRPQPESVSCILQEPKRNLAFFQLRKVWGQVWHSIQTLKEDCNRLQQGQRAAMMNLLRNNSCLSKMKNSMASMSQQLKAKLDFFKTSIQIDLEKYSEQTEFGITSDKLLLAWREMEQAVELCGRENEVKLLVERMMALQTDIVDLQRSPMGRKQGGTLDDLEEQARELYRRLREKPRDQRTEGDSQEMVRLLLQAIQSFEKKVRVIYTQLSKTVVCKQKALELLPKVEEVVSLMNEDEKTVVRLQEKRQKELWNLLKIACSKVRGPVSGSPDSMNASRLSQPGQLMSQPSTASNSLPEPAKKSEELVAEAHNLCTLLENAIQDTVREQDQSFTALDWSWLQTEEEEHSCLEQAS", "assay": "Inhibition of JRA-031 binding to IKKbeta in TNF-alpha-stimulated human HEK293T cells at 1 uM pretreated with compound for 1 hr followed by labeling with JRA-031 for 1 hr followed by stimulation with TNF-alpha for 1 hr by pull down based mass spectrometry", "assay_type": "cell-based", "settings": "HEK-293T"}, "[4]": {"assay": "Selectivity index, ratio of IC50 for human Hs888Lu cells to EC50 for human CA46 cells measured after 24 hrs by CellTiter-Glo luminescent assay", "assay_type": "toxicity", "settings": "Hs888Lu cells (IC50) versus CA46 cells (EC50)", "in_short": "as §1"}, "[5]": {"molecular_target": "T1, Inhibitor of nuclear factor kappa-B kinase subunit beta (Homo sapiens)", "assay": "Inhibition of IKK beta nuclear translocation in human HEK-293T cells assessed as reduction in IKK beta level in nucleus at 15 uM pretreated with compound for 1 hr followed by stimulation with IL-1 beta for 3 hrs by western blot analysis", "assay_type": "subcellular", "in_short": "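HEK 293T cells were pretreated with vehicle or test agent, then stimulated with IL-1β (or vehicle). Cells were lysed and nuclei separated, and the cytosolic and nuclear fractions were each probed for IKKα and IKKβ by Western blotting.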"}, "PSN1": {"system": "PSN1", "assay": "Cytotoxicity against human PSN1 cells assessed as reduction in cell viability measured after 24 hrs by CellTiter-Glo luminescent assay", "assay_type": "functional, cell-based", "settings": "PSN1, 24 h", "in_short": "as §1"}, "[6]": {"assay": "Selectivity index, ratio of IC50 for human Hs578Bst cells to EC50 for human HCC1599 cells measured after 24 hrs by CellTiter-Glo luminescent assay", "assay_type": "toxicity", "settings": "Hs578Bst cells (IC50) versus HCC1599 cells (EC50)", "in_short": "as §1"}, "[7]": {"assay": "Selectivity index, ratio of IC50 for human Hs888lu cells to EC50 for human HS578T cells measured after 24 hrs by CellTiter-Glo luminescent assay", "in_short": "as §1"}, "[8]": {"assay": "Selectivity index, ratio of IC50 for human HS895SK cells to EC50 for human RC-K8 cells measured after 24 hrs by CellTiter-Glo luminescent assay", "in_short": "as §1"}, "[9]": {"assay": "Selectivity index, ratio of IC50 for human Hs895SK cells to EC50 for human HS578T cells measured after 24 hrs by CellTiter-Glo luminescent assay", "assay_type": "toxicity", "settings": "Hs895SK cells (IC50) versus HS578T cells (EC50)", "in_short": "as §1"}, "[10]": {"assay": "Selectivity index, ratio of IC50 for human Hs888Lu cells to EC50 for human SU-DHL-4 cells measured after 24 hrs by CellTiter-Glo luminescent assay", "assay_type": "toxicity", "settings": "Hs888Lu cells (IC50) versus SU-DHL-4 cells (EC50)", "in_short": "as §1"}, "[11]": {"assay": "Cytotoxicity against human Hs895T cells assessed as reduction in cell viability measured after 24 hrs by CellTiter-Glo luminescent assay", "assay_type": "functional, cell-based", "in_short": "as §1"}, "[12]": {"assay": "Inhibition of IKKalpha/IKKbeta in human HEK293T cells transfected with firefly luciferase gene assessed as inhibition of TNF-alpha-stimulated NF-kappaB signalling preincubated for 1 hr followed by TNF alpha stimulation measured after 3 hrs by luciferase reporter gene assay", "assay_type": "cell-based", "settings": "HEK-293T", "in_short": "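Commercial NF-κB-driven luciferase reporter assay in HEK 293T cells stimulated with TNFα. EC50 was derived from the luminescence readout.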"}, "[13]": {"assay": "Selectivity index, ratio of IC50 for human HS895SK cells to EC50 for human SU-DHL-4 cells measured after 24 hrs by CellTiter-Glo luminescent assay", "in_short": "as §1"}, "HCC1599": {"system": "HCC1599", "assay": "Cytotoxicity against human HCC1599 cells assessed as reduction in cell viability measured after 24 hrs by CellTiter-Glo luminescent assay", "assay_type": "functional, cell-based", "settings": "HCC1599, 24 h", "in_short": "as §1"}, "[14]": {"assay": "Selectivity index, ratio of IC50 for human Hs888lu cells to EC50 for human HCC1599 cells measured after 24 hrs by CellTiter-Glo luminescent assay", "in_short": "as §1"}, "Hs-578T": {"system": "Hs-578T", "assay": "Cytotoxicity against human Hs-578T cells assessed as reduction in cell viability measured after 24 hrs by CellTiter-Glo luminescent assay", "assay_type": "functional, cell-based", "in_short": "as §1"}, "[15]": {"assay": "Selectivity index, ratio of IC50 for human Hs578Bst cells to EC50 for human RC-K8 cells measured after 24 hrs by CellTiter-Glo luminescent assay", "assay_type": "toxicity", "settings": "Hs578Bst cells (IC50) versus RC-K8 cells (EC50)", "in_short": "as §1"}, "HEK-293T [16]": {"system": "HEK-293T", "assay": "Cytotoxicity against human HEK293T cells assessed as reduction in cell viability measured after 24 hrs by CellTiter-Glo luminescent assay", "assay_type": "cell-based", "in_short": "as §1"}, "HEK-293T [17]": {"system": "HEK-293T", "assay": "Inhibition of IKKalpha/IKKbeta in human HEK293T cells transfected with firefly luciferase gene assessed as inhibition of NF-kappaB signalling at 10 uM by luciferase reporter gene assay", "assay_type": "cell-based"}, "[18]": {"assay": "Selectivity index, ratio of IC50 for human Hs578Bst cells to EC50 for human CA46 cells measured after 24 hrs by CellTiter-Glo luminescent assay", "assay_type": "toxicity", "settings": "Hs578Bst cells (IC50) versus CA46 cells (EC50)", "in_short": "as §1"}, "RCK8": {"system": "RCK8", "assay": "Cytotoxicity against human RC-K8 cells assessed as reduction in cell viability measured after 24 hrs by CellTiter-Glo luminescent assay", "assay_type": "functional, cell-based", "settings": "RCK8, 24 h", "in_short": "as §1"}},
  "note": "The source made the active and inactive calls. The rule behind the calls is not given here.",
  "data": [
    {"compound": "C=C1C[C@]23C[C@@]1(O)CC[C@H]2[C@@]12C=CC(=O)[C@@](C)(C(=O)O1)[C@H]2[C@@H]3C(=O)OC", "values": [
      {"measurement": "EC50", "setting": "CA46", "result": "< 40", "unit": "nM"},
      {"measurement": "selectivity ratio at 24 h", "setting": "[1]", "result": 500},
      {"measurement": "IC50", "setting": "[2]", "result": "> 10000", "unit": "nM"},
      {"measurement": "inhibition", "setting": "[3]", "result": "Active"},
      {"measurement": "selectivity ratio at 24 h", "setting": "[4]", "result": 500},
      {"measurement": "inhibition", "setting": "[5]", "result": "Active"},
      {"measurement": "IC50", "setting": "PSN1", "result": "> 10000", "unit": "nM"},
      {"measurement": "selectivity ratio at 24 h", "setting": "[6]", "result": 500},
      {"measurement": "Ratio IC50/EC50", "setting": "[7]", "result": "> 500"},
      {"measurement": "Ratio IC50/EC50", "setting": "[8]", "result": 500},
      {"measurement": "selectivity ratio at 24 h", "setting": "[9]", "result": "> 500"},
      {"measurement": "selectivity ratio at 24 h", "setting": "[10]", "result": 500},
      {"measurement": "EC50", "setting": "[11]", "result": 9200, "unit": "nM"},
      {"measurement": "EC50", "setting": "[12]", "result": 2600, "unit": "nM"},
      {"measurement": "Ratio IC50/EC50", "setting": "[13]", "result": 500},
      {"measurement": "EC50", "setting": "HCC1599", "result": 150, "unit": "nM"},
      {"measurement": "Ratio IC50/EC50", "setting": "[14]", "result": 500},
      {"measurement": "EC50", "setting": "Hs-578T", "result": "< 40", "unit": "nM"},
      {"measurement": "selectivity ratio at 24 h", "setting": "[15]", "result": 500},
      {"measurement": "IC50", "setting": "HEK-293T [16]", "result": "> 10000", "unit": "nM"},
      {"measurement": "inhibition", "setting": "HEK-293T [17]", "result": 100, "unit": "%"},
      {"measurement": "selectivity ratio at 24 h", "setting": "[18]", "result": 500},
      {"measurement": "EC50", "setting": "RCK8", "result": "< 40", "unit": "nM"}
    ]}
  ]
}
